Source: ChEMBL document CHEMBL3112420, “Discovery of 8-cyclopentyl-2-[4-(4-methyl-piperazin-1-yl)-phenylamino]-7-oxo-7,8-dihydro-pyrido[2,3-d]pyrimidine-6-carbonitrile (7x) as a potent inhibitor of cyclin-dependent kinase 4 (CDK4) and AMPK-related kinase 5 (ARK5)” (J Med Chem, 2014)
The source made the active and inactive calls. No cut-off for these calls is given here.

Columns and labels:
DU-145 = test: Cytotoxicity against human DU145 cells after 96 hrs by Cell-Titer Blue assay; format: functional, cell-based; conditions: DU-145, 96 h
K562 = test: Cytotoxicity against human K562 cells after 96 hrs by Cell-Titer Blue assay; format: functional, cell-based; conditions: K562, 96 h
[1] = biological target: Cyclin-dependent kinase 1/cyclin B1 (Homo sapiens, UniProt P06493); test: Inhibition of CDK1/cyclinB (unknown origin); format: protein-complex assay
[2] = biological target: Cyclin-dependent kinase 2/cyclin E1 (Homo sapiens, UniProt P24941); test: Inhibition of CDK2/cyclinE (unknown origin); format: protein-complex assay
MDA-MB-231 [3] = test: Cell cycle arrest in human MDA-MB-231 cells assessed as accumulation at G1 phase at 0.5 to 1 uM after 24 hrs by propidium iodide staining-based flow cytometric analysis; format: functional
Summary of the method: (§1)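 Cells plated at 1.0 × 10^6 per dish, then treated 24 h later with increasing concentrations for 24 h. Floating and adherent cells were pooled, PBS-washed and fixed in ice-cold 70% ethanol for at least 24 h. They were then stained with propidium iodide plus RNase A for 30 min at 37 °C. Percentage of cells in each phase was read by flow cytometry.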

MDA-MB-231 [4] = test: Cell cycle arrest in human MDA-MB-231 cells assessed as accumulation at sub-G1 phase at 0.5 to 1 uM after 48 hrs by propidium iodide staining-based flow cytometric analysis; format: functional
[5] = biological target: T1, Cyclin-dependent kinase 4/cyclin D1 (Homo sapiens) (UniProt P11802+P24385); test: Inhibition of recombinant CDK4/cyclinD1 in human MDA-MB-231 cells assessed as inhibition of retinoblastoma phosphorylation at Ser780 at 0.5 to 5 uM after 24 hrs by Western blotting analysis; format: cell-based
Summary of the method: (§2)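 Breast carcinoma cells were given increasing concentrations for 24 h. Total lysates (100 μg, 10% SDS-PAGE) were immunoblotted with antibodies against Ser780-phosphorylated and non-phosphorylated RB. Bands were read on an infrared scanning system.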

[6] = biological target: NUAK family SNF1-like kinase 1 (Homo sapiens, UniProt O60285); test: Inhibition of ARK5 (unknown origin)
MCF7 [7] = test: Induction of apoptosis in human MCF7 cells assessed as PARP cleavage at 1 to 10 uM after 24 hrs by Western blotting analysis; format: functional, cell-based
MDA-MB-231 [8] = test: Induction of apoptosis in human MDA-MB-231 cells assessed as PARP cleavage at 1 to 10 uM after 24 hrs by Western blotting analysis; format: functional, cell-based
MCF7 [9] = test: Cell cycle arrest in human MCF7 cells assessed as accumulation at sub-G1 phase at 0.5 to 1 uM after 48 hrs by propidium iodide staining-based flow cytometric analysis; format: functional
[10] = biological target: Phosphatidylinositol 4,5-bisphosphate 3-kinase catalytic subunit delta isoform (Homo sapiens, UniProt O00329); test: Inhibition of PI3Kdelta (unknown origin)
[11] = biological target: T1, Cyclin-dependent kinase 4/cyclin D1 (Homo sapiens); test: Inhibition of recombinant CDK4/cyclinD1 in human MCF7 cells assessed as inhibition of retinoblastoma phosphorylation at Ser780 at 0.5 to 5 uM after 24 hrs by Western blotting analysis; format: cell-based; summary of the method: as §2
MCF7 [12] = test: Cell cycle arrest in human MCF7 cells assessed as accumulation at G1 phase at 0.5 to 1 uM after 24 hrs by propidium iodide staining-based flow cytometric analysis; format: functional; summary of the method: as §1

Chain of Phosphatidylinositol 4,5-bisphosphate 3-kinase catalytic subunit delta isoform (O00329 whole entry, canonical isoform): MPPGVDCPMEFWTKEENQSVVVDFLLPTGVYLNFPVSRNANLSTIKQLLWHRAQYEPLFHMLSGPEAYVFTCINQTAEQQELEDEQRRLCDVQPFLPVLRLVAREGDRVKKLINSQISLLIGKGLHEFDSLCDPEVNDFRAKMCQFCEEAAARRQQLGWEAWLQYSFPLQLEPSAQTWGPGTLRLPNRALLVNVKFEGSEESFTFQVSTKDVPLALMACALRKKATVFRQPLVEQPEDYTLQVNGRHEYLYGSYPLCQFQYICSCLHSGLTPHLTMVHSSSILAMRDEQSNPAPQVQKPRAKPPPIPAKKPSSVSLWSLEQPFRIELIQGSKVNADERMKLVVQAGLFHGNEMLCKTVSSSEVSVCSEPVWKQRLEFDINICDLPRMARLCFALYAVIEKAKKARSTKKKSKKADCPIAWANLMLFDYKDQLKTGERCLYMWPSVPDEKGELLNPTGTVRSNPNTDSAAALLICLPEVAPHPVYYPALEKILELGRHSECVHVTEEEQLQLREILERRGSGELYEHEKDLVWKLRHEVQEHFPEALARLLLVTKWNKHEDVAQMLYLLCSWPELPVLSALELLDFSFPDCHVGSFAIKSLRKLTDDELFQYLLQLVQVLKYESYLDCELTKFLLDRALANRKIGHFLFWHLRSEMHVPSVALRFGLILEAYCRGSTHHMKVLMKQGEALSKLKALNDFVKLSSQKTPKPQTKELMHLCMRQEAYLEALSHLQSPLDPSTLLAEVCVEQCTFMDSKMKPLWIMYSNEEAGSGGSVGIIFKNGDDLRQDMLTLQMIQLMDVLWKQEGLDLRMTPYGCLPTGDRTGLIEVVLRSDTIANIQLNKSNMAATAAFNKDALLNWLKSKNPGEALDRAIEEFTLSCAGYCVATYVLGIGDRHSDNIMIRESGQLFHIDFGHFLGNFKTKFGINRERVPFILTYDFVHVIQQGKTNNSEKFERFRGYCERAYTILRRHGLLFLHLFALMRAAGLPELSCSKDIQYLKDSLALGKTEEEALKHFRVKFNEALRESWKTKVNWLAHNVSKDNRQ
Chain of Cyclin-dependent kinase 1/cyclin B1 (P06493 whole entry): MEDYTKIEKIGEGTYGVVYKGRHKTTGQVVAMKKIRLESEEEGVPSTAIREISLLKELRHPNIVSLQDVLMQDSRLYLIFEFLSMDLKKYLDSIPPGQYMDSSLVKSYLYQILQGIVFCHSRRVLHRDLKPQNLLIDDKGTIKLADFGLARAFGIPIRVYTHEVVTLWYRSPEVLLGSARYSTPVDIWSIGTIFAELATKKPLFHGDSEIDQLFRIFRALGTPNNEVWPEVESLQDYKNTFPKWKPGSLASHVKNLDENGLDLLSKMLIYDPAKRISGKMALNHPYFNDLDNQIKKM
Chain of Cyclin-dependent kinase 1/cyclin B1 (P14635 whole entry, further chain): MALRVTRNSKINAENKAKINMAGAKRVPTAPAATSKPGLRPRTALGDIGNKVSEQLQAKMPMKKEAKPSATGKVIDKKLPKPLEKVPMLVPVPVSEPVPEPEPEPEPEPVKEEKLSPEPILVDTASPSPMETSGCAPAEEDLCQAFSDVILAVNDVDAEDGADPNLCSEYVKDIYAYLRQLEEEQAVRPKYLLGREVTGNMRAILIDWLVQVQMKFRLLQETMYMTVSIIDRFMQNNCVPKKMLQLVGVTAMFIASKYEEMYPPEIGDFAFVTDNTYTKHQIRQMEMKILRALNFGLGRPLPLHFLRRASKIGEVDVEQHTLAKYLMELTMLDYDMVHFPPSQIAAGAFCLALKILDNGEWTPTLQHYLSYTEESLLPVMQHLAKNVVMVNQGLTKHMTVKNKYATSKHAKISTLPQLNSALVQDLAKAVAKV
Chain of NUAK family SNF1-like kinase 1 (O60285 whole entry): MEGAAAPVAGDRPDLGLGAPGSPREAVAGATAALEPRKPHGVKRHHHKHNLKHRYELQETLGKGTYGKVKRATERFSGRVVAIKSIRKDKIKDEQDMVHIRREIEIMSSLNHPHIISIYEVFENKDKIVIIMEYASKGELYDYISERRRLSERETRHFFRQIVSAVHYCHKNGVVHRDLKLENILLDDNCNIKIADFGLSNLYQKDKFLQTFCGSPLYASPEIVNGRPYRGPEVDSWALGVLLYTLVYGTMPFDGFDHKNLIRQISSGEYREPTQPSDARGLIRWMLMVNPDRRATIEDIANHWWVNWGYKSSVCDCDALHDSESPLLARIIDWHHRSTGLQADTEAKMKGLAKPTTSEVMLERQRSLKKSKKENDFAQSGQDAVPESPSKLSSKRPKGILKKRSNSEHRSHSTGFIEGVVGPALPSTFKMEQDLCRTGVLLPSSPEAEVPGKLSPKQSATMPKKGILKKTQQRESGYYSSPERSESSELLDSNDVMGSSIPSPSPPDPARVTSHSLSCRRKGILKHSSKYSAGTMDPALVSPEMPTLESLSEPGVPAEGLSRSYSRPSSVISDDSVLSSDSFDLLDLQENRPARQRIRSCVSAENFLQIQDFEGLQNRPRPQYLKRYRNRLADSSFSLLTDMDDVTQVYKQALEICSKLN

SMILES	IC50 (DU-145) [µM]	IC50 (K562) [µM]	also measured
N#Cc1cc2cnc(Nc3cccc4cccnc34)nc2n(C2CCCC2)c1=O	1	1	–
COc1ccc(CS(=O)(=O)c2cc3cnc(Nc4ccc(N5CCN(C)CC5)cc4)nc3n(C3CCCC3)c2=O)cc1[N+](=O)[O-]	5	2	–
COc1cc(Nc2ncc3cc(C#N)c(=O)n(C4CCCC4)c3n2)cc(OC)c1	15	15	–
N#Cc1cc2cnc(Nc3cnc4ccccc4c3)nc2n(C2CCCC2)c1=O	5	5	–
CN1CCN(c2ccc(N(C(=O)c3ccc(C(F)(F)F)cc3)c3ncc4cc(C#N)c(=O)n(C5CCCC5)c4n3)cc2)CC1	1	0.5	–
N#Cc1cc2cnc(Nc3ccccc3O)nc2n(C2CCCC2)c1=O	15	15	–
Nc1ccc2c(=S)c3ccccc3[nH]c2c1	–	–	IC50 [1]: > 100 µM; IC50 [2]: > 100 µM
CCCCn1c(=O)c(C#N)cc2cnc(Nc3ccc(N4CCN(C)CC4)cc3)nc21	0.75	0.75	–
COc1cccc(Nc2ncc3cc(C#N)c(=O)n(C4CCCC4)c3n2)c1	0.5	5	–
COc1ccc2cc(Nc3ncc4cc(C#N)c(=O)n(C5CCCC5)c4n3)ccc2n1	3	0.25	–
CN1CCN(c2ccc(Nc3ncc4cc(C#N)c(=O)n(C5CC5)c4n3)cc2)CC1	2.5	2.5	–
CN1CCN(c2ccc(Nc3ncc4cc(C#N)c(=O)n(C5CCCC5)c4n3)nc2)CC1	15	5	–
N#Cc1cc2cnc(Nc3ccc(N4CCOCC4)cn3)nc2n(C2CCCC2)c1=O	15	5	–
CN1CCN(c2ccc(Nc3ncc4cc(S(=O)(=O)c5ccc(Cl)cc5)c(=O)n(C5CCCC5)c4n3)cc2)CC1	15	5	–
CN1CCN(c2ccc(Nc3ncc4cc(C#N)c(=O)[nH]c4n3)cc2)CC1	30	30	–
COc1ccc(Nc2ncc3cc(C#N)c(=O)n(C4CCCC4)c3n2)cc1OC	5	2	–
N#Cc1cc2cnc(Nc3ccc4[nH]ccc4c3)nc2n(C2CCCC2)c1=O	5	5	–
N#Cc1ccnc(Nc2ncc3cc(C#N)c(=O)n(C4CCCC4)c3n2)c1	30	5	–
CC(C)n1c(=O)c(C#N)cc2cnc(Nc3ccc(N4CCN(C)CC4)cc3)nc21	2.5	2.5	–
N#Cc1cc2cnc(Nc3ccc(N4CCOCC4)cc3)nc2n(C2CCCC2)c1=O	15	5	–
CN1CCN(c2ccc(Nc3ncc4cc(S(=O)(=O)Cc5ccc(Cl)cc5)c(=O)n(C5CCCC5)c4n3)cc2)CC1	75	10	–
COc1ccc(Nc2ncc3cc(C#N)c(=O)n(C4CCCC4)c3n2)c(OC)c1	15	15	–
CC(=O)c1c(C)c2cnc(Nc3ccc(N4CCNCC4)cn3)nc2n(C2CCCC2)c1=O [PALBOCICLIB]	7.5	2	Activity (MDA-MB-231 [3]): Active; Activity (MDA-MB-231 [4]): inactive; inhibition [5]: Active; IC50 [6]: > 5 µM; Activity (MCF7 [7]): inactive; Activity (MDA-MB-231 [8]): inactive; Activity (MCF7 [9]): inactive; IC50 [10]: > 10 µM; inhibition [11]: Active; Activity (MCF7 [12]): Active

SMILES	IC50 (DU-145) [µM]	IC50 (K562) [µM]	also measured
COc1ccc(F)cc1Nc1ncc2cc(C#N)c(=O)n(C3CCCC3)c2n1	75	75	–
CC(=O)N(c1ccc(N2CCN(C)CC2)cc1)c1ncc2cc(C#N)c(=O)n(C3CCCC3)c2n1	5	0.75	–
N#Cc1cc2cnc(Nc3cccc4[nH]ccc34)nc2n(C2CCCC2)c1=O	15	30	–
COc1cc(Nc2ncc3cc(C#N)c(=O)n(C4CCCC4)c3n2)cc(OC)c1OC	5	2.5	–
N#Cc1cc2cnc(Nc3ccccn3)nc2n(C2CCCC2)c1=O	3	0.5	–
CCCn1c(=O)c(C#N)cc2cnc(Nc3ccc(N4CCN(C)CC4)cc3)nc21	15	5	–
CN1CCN(c2ccc(Nc3ncc4cc(C(=O)Nc5ccc(Cl)cc5)c(=O)n(C5CCCC5)c4n3)cc2)CC1	30	5	–
COc1ccc(Nc2ncc3cc(C#N)c(=O)n(C4CCCC4)c3n2)cc1	25	75	–
COc1ccccc1Nc1ncc2cc(C#N)c(=O)n(C3CCCC3)c2n1	30	15	–
N#Cc1ccc(Nc2ncc3cc(C#N)c(=O)n(C4CCCC4)c3n2)cc1	5	75	–
CN1CCN(c2ccc(Nc3ncc4cc(S(=O)(=O)c5ccccc5)c(=O)n(C5CCCC5)c4n3)cc2)CC1	75	30	–
CN1CCN(c2ccc(Nc3ncc4cc(C#N)c(=O)n(C5CCCCC5)c4n3)cc2)CC1	50	1.5	–
CN1CCN(c2ccc(Nc3ncc4cc(C#N)c(=O)n(C)c4n3)cc2)CC1	75	75	–
CCCCCn1c(=O)c(C#N)cc2cnc(Nc3ccc(N4CCN(C)CC4)cc3)nc21	1.5	0.75	–
CCn1c(=O)c(C#N)cc2cnc(Nc3ccc(N4CCN(C)CC4)cc3)nc21	1.5	0.75	–
N#Cc1cc2cnc(N3CCN(c4ccc(C(F)(F)F)cn4)CC3)nc2n(C2CCCC2)c1=O	100	30	–
N#Cc1cc2cnc(Nc3ccc(Cl)cc3)nc2n(C2CCCC2)c1=O	30	30	–
CN1CCN(c2ccc(Nc3ncc4cc(S(C)(=O)=O)c(=O)n(C5CCCC5)c4n3)cc2)CC1	5	5	–
N#Cc1cc2cnc(NCc3ccccc3)nc2n(C2CCCC2)c1=O	75	100	–
COc1ccc(CS(=O)(=O)c2cc3cnc(Nc4ccc(N5CCN(C)CC5)cc4)nc3n(C3CCCC3)c2=O)cc1O	2	2	–
CN1CCN(c2ccc(Nc3ncc4cc([N+](=O)[O-])c(=O)n(C5CCCC5)c4n3)cc2)CC1	2.5	0.75	–
CN1CCN(c2ccc(Nc3ncc4cc(C(=O)Nc5ccc(F)cc5)c(=O)n(C5CCCC5)c4n3)cc2)CC1	30	15	–
